Results taken from ChEMBL document CHEMBL1123514 (J Med Chem, 1986).

Assays:
[1] = species on record: Homo sapiens; assay: The compound was evaluated for the optical density at concentrations 10E-7 M in MCF-7 cell culture in the presence of estradiol.; assay type: ADME
Method in brief: (§1)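 MCF-7 cells seeded at 10000 cells/mL in 96-well dishes and cultured 24 h. Compound (final 10⁻⁷, 10⁻⁶ or 10⁻⁵ M) was then added together with estradiol at 10⁻⁸ M final to test whether estradiol antagonizes growth inhibition. After 5 days, cells were ethanol-fixed (90%) and hematoxylin-stained, and optical density was read at 540 nm.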

[2] = species on record: Homo sapiens; assay: The compound was evaluated for the optical density at concentration 10E-5 M in MCF-7 cell culture.; assay type: ADME
[3] = species on record: Homo sapiens; assay: The compound was evaluated for the optical density at concentration 10E-6 M in MCF-7 cell culture in the presence of estradiol.; assay type: ADME; method in brief: as §1
[4] = species on record: Homo sapiens; assay: The compound was evaluated for the optical density at concentration 10E-6 M in MCF-7 cell culture.; assay type: ADME
[5] = species on record: Homo sapiens; assay: The compound was evaluated for the optical density at concentration 10E-7 M in MCF-7 cell culture.; assay type: ADME
[6] = species on record: Homo sapiens; assay: The compound was evaluated for the optical density at concentrations 10E-5 M in MCF-7 cell culture in the presence of estradiol.; assay type: ADME; method in brief: as §1
[7] = target: Estrogen receptor (Rattus norvegicus) (UniProt P06211+Q62986)
[8] = target: Estrogen receptor (Homo sapiens) (UniProt P03372)
Chain of Estrogen receptor (Homo sapiens) (P03372 whole entry, looked up): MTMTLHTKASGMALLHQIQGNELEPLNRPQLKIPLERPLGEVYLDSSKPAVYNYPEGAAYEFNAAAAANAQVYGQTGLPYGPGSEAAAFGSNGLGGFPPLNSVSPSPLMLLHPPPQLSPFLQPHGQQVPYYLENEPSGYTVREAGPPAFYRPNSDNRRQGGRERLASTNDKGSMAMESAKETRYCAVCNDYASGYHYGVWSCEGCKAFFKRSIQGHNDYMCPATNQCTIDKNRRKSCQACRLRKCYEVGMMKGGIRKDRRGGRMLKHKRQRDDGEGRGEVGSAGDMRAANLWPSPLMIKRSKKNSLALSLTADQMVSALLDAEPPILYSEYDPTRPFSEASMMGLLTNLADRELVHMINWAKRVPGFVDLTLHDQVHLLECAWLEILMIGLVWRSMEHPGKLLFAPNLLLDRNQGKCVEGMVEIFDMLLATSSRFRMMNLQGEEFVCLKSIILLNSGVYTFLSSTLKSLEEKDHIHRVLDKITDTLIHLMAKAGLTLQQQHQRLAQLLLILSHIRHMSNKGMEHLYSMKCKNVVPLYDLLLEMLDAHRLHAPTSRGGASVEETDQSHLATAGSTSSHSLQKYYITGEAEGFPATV

SMILES | Optical density [1] | Optical density [2] | Optical density [3] | Optical density [4] | Optical density [5] | Optical density [6] | Affinity [7] | Affinity [8]
CN(C)CCOc1ccc(C2=C(c3ccccc3)CCc3ccccc32)cc1 | 0.45 | 0.049 | 0.385 | 0.288 | 0.39 | 0.079 | 0.5 | 0.02
CN(C)CCOc1ccc(C2=C(c3ccccc3)CCCc3ccccc32)cc1 | 0.379 | 0.058 | 0.438 | 0.182 | 0.244 | 0.098 | 1 | 0.02
